The record followed here is ChEMBL document CHEMBL1123920, “Leukotriene D4 antagonists and 5-lipoxygenase inhibitors. Synthesis of benzoheterocyclic [(methoxyphenyl)amino]oxoalkanoic acid esters” (J Med Chem, 1987).

Bounds are passed on as bounds.

In one assay the test system is Cavia porcellus. Briefly: Ability to inhibit the Ovalbumin induced bronchospasm in guinea pig was determined in vivo at a dose of 50 mg/kg id. The format is functional. Particulars: route intraduodenal. In short, it runs like this:
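Guinea pigs were challenged with LTD4 or ovalbumin to induce bronchospasm, and test agent was given intraduodenally. Read-out is percent inhibition of bronchospasm. Significance uses a two-tailed Student's t test (p < 0.05). N is the number of treated animals.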

In assay [1] the target is T1, Polyunsaturated fatty acid 5-lipoxygenase (Rattus norvegicus) (UniProt P12527).
T1 sequence (whole entry): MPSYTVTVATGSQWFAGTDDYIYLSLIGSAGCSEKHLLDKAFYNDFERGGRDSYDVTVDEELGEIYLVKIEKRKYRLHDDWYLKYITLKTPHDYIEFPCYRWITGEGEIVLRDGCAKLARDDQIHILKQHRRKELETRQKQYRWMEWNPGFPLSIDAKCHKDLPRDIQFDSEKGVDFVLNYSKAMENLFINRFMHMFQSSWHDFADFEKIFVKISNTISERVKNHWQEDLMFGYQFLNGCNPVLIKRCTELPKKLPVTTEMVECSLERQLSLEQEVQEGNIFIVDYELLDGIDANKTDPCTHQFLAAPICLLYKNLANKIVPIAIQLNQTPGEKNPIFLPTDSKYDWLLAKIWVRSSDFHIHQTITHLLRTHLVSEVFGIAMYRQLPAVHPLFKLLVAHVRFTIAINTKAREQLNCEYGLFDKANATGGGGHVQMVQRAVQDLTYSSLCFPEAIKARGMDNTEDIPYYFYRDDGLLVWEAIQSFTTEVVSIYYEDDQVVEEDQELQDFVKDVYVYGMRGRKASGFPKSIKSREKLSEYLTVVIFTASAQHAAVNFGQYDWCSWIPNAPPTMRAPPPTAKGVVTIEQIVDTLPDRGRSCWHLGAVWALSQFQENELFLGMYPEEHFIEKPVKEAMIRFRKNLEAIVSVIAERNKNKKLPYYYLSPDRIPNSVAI
Briefly: Ability to inhibit Lipoxygenase in vitro was determined; NA is <50% inhibition at 100 uM. In short, it runs like this:
(§1)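 Source is rat polymorphonuclear leukocyte (PMN) 5-lipoxygenase. IC50 values come from nonlinear regression analysis, significant at p < 0.05.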

For assay [2], the species on record is Rattus norvegicus. Put plainly: Tested for metabolic activation counted as mean number of revertants in strains TA98, TA100, TA1535, and TA1538, three plates per treatment at 0.005 mg per plate, with activation provided by S-9 rat liver homogenates in Ames test. The format is functional, organism-based.
Assay [3] is filed under the species Rattus norvegicus. Briefly: Tested for metabolic activation counted as mean number of revertants in strains TA98, TA100, TA1535, and TA1538, three plates per treatment at 0.005 mg per plate, without activation in the absence of S-9 rat liver homogenates in Ames test. It counts as functional, organism-based. For orientation: The Ames test uses bacterial strains that need an amino acid and regain growth without it when mutated back.

For assay [4], the species on record is Rattus norvegicus. Put plainly: Tested for metabolic activation counted as mean number of revertants in strains TA98, TA100, TA1535, and TA1538, three plates per treatment at 0.015 mg per plate, without activation in the absence of S-9 rat liver homogenates in Ames test. It counts as functional, organism-based.
The species entered for assay [5] is Rattus norvegicus. Briefly: Tested for metabolic activation counted as mean number of revertants in strains TA98, TA100, TA1535, and TA1538, three plates per treatment at 0.05 mg per plate, with activation provided by S-9 rat liver homogenates in Ames test. The format is functional, organism-based.
The species entered for assay [6] is Rattus norvegicus. Put plainly: Tested for metabolic activation counted as mean number of revertants in strains TA98, TA100, TA1535, and TA1538, three plates per treatment at 0.05 mg per plate, without activation in the absence of S-9 rat liver homogenates in Ames test. It counts as functional, organism-based.
The species named for assay [7] is Rattus norvegicus. Put plainly: Tested for metabolic activation counted as mean number of revertants in strains TA98, TA100, TA1535, and TA1538, three plates per treatment at 0.15 mg per plate, with activation provided by S-9 rat liver homogenates in Ames test. The format is functional, organism-based.
The species named for assay [8] is Rattus norvegicus. Put plainly: Tested for metabolic activation counted as mean number of revertants in strains TA98, TA100, TA1535, and TA1538, three plates per treatment at 0.15 mg per plate, without activation in the absence of S-9 rat liver homogenates in Ames test. The format is functional, organism-based.
For assay [9], the species on record is Rattus norvegicus. Briefly: Tested for metabolic activation counted as mean number of revertants in strains TA98, TA100, TA1535, and TA1538, three plates per treatment at 0.5 mg per plate, with activation provided by S-9 rat liver homogenates in Ames test. It counts as functional, organism-based.
The species entered for assay [10] is Rattus norvegicus. Briefly: Tested for metabolic activation counted as mean number of revertants in strains TA98, TA100, TA1535, and TA1538, three plates per treatment at 0.015 mg per plate, with activation provided by S-9 rat liver homogenates in Ames test. The format is functional, organism-based.
The target in assay [11] is T2, Polyunsaturated fatty acid 5-lipoxygenase (Rattus norvegicus, UniProt P12527).
T2 sequence (P12527 whole entry): T1 sequence (whole entry)
Briefly: (§2) Ability to inhibit Lipoxygenase in vitro was determined. Summed up:
as §1

Assay [12] has as its target T2, Polyunsaturated fatty acid 5-lipoxygenase. Put plainly: Ability to inhibit the rat Lipoxygenase in vitro was determined. Summed up:
as §1

For assay [13] the target is unchanged. The description is as §2. This is another data set of the same source.
The subject of assay [14] is Cysteinyl leukotriene receptor (Cavia porcellus). Briefly: Inhibition of LTD4 induced bronchospasm in guinea pig was determined in at 50 mg/kg i.d.
Assay [15] concerns the target T1, Polyunsaturated fatty acid 5-lipoxygenase (Rattus norvegicus). Put plainly: Ability to inhibit the rat Lipoxygenase in vitro was determined; NA is <50% inhibition at 100 uM. In short, it runs like this:
as §1

By inhibition in vivo is commonly meant the drop in the measured response relative to a control, in per cent. Broadly, the inhibition is the change of the read-out against control, counted positive when it falls. Low readings indicate a response near the control, high ones a response far below the control. In the assay on Cavia porcellus, `O=C1CCC(=O)N1c1cccc(OCc2ccc3ccccc3n2)c1` registered an inhibition in vivo at 50 mg/kg of 26%. Besides, in [1], the inhibition is less than 50%. Besides, the Mean no. of revertants in the assay listed under Rattus norvegicus [2] worked out at 5; in the assay filed under Rattus norvegicus [3], 6; in the assay filed under Rattus norvegicus [4], 9; in the assay filed under Rattus norvegicus [5] it was 7; in the assay listed under Rattus norvegicus [6], 12; in the assay filed under Rattus norvegicus [7] it was 8. In addition, the Mean no. of revertants in the assay listed under Rattus norvegicus [8] came to 43; in the assay filed under Rattus norvegicus [9], 45; in the assay listed under Rattus norvegicus [10], 7.

For orientation: IC50 means the concentration that inhibits the measured activity by half. In the case of `COC(=O)CCC(=O)Nc1cccc(OCc2nc3ccccc3n2C)c1`, in the assay on Cavia porcellus, at 50 mg/kg the inhibition in vivo was 60%. Moreover, 7.2 µM corresponded to half-maximal inhibition in assay [11] (IC50).

As to `COC(=O)CCC(=O)Nc1cccc(OCc2nc3ccccc3s2)c1`, in the assay on Cavia porcellus, at 50 mg/kg the inhibition in vivo was 63%. The same compound came in with a concentration for half-maximal inhibition (IC50) in assay [12] of 15.7 µM.

In the case of `O=C(O)CCC(=O)Nc1cccc(OCc2nc3ccccc3s2)c1`, the inhibition in [1] was less than 50%.

Compound `COC(=O)C1CC(=O)N(c2cccc(OCc3nc4ccccc4s3)c2)C1` (configuration not stated) had a half-inhibitory concentration (IC50) in [13] of 14 µM.

`CCCCCC(O)c1cccc(OCc2ccc3ccccc3n2)c1` (configuration not stated) [REV-5901] returned an inhibition in vivo at 50 mg/kg in the assay with Cavia porcellus of 60.2%.

The compound `Cn1c(COc2cccc(N3C(=O)CCC3=O)c2)nc2ccccc21` displayed an inhibition in assay [1] of less than 50%.

`O=C1CCC(=O)N1c1cccc(OCc2nc3ccccc3s2)c1`: the inhibition in vivo at 50 mg/kg in the assay with Cavia porcellus came to 18%. Moreover, the inhibition in assay [1] is less than 50%.

In turn, `COC(=O)CCC(=O)N(O)c1cccc(OCc2ccc3ccccc3n2)c1` yielded an inhibition in vivo at 50 mg/kg in the assay with Cavia porcellus of 76%. Further, the Mean no. of revertants in the assay listed under Rattus norvegicus [2] is 13; in the assay filed under Rattus norvegicus [3] it was 15; in the assay listed under Rattus norvegicus [4], 9; in the assay filed under Rattus norvegicus [5], 16; in the assay filed under Rattus norvegicus [6] it was 13; in the assay filed under Rattus norvegicus [7], 12. Further, the Mean no. of revertants in the assay listed under Rattus norvegicus [8] came to 31; in the assay listed under Rattus norvegicus [9], 716; in the assay filed under Rattus norvegicus [10] it was 10. In [14], the inhibition was 97%.

Take `Cn1c(COc2cccc(NC(=O)CCC(=O)O)c2)nc2ccccc21`: the inhibition in assay [15] was less than 50%.

With `COC(=O)CCC(=O)Nc1cccc(OCC(=O)Nc2ccccc2)c1`, the inhibition in vivo at 50 mg/kg in the assay with Cavia porcellus worked out at 7%. In assay [1], this compound came in with an inhibition of less than 50%.

As for `COC(=O)CC(=O)Nc1cccc(OCc2nc3ccccc3n2C)c1`, in the assay on Cavia porcellus, the inhibition in vivo at 50 mg/kg came to 5%. Further, the inhibition in assay [1] was less than 50%.
